From ChEMBL document CHEMBL1124223, “1-Substituted 7-[3-[(ethylamino)methyl]-1-pyrrolidinyl]-6,8- difluoro-1,4-dihydro-4-oxo-3-quinolinecarboxylic acids. New quantitative structure-activity relationships at N1 for the quinolone antibacterials” (1988)
≈ marks a conversion by molar mass, not a printed value.

What was measured:
Assay type in all cases: functional
Escherichia coli [1] = experiment: Potency against Escherichia coli (H560)
Escherichia coli [2] = experiment: Potency against Gram-negative mean
Escherichia coli [3] = experiment: Minimum inhibitory concentration against Escherichia coli (H560)
Summary of the method: (§1)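 MICs were determined by standard microtitration against a panel of 11 bacterial strains. Aqueous stock solutions were prepared with 0.1 N sodium or potassium hydroxide.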

Escherichia coli [4] = experiment: Minimum inhibitory concentration against Escherichia coli (vogel); summary of the method: as §1
Enterobacter cloacae = experiment: Minimum inhibitory concentration against Enterobacter cloacae. (MA2446).
Klebsiella pneumoniae = experiment: Minimum inhibitory concentration against Klebsiella pneumoniae (MGH-2); summary of the method: as §1
Mus musculus [5] = experiment: In vivo activity against Pseudomonas aeruginosa (po); conditions: read-out: PD50
Summary of the method: (§2)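 Median protective dose (PD50, mg/kg) measured in acute, lethal, systemic infections in female Charles River CD-1 mice. A single dose of compound was given at the time of bacterial challenge. Aqueous stock solutions were made with 0.1 N sodium or potassium hydroxide.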

Mus musculus [6] = experiment: In vivo activity against Pseudomonas aeruginosa (sc); conditions: read-out: PD50; summary of the method: as §2
Mus musculus [7] = experiment: In vivo activity against Streptococcus pneumoniae (po); conditions: read-out: PD50; summary of the method: as §2
Mus musculus [8] = experiment: In vivo activity against Streptococcus pneumoniae (sc); conditions: read-out: PD50; summary of the method: as §2
Mus musculus [9] = experiment: In vivo activity against Streptococcus pyogenes (po); conditions: read-out: PD50; summary of the method: as §2
Mus musculus [10] = experiment: In vivo activity against Streptococcus pyogenes (sc); conditions: read-out: PD50; summary of the method: as §2
Mus musculus [11] = experiment: In vivo activity against Escherichia coli (po); conditions: read-out: PD50; summary of the method: as §2
Pseudomonas aeruginosa = experiment: Minimum inhibitory concentration against Pseudomonas aeruginosa. (UI-18); summary of the method: as §1
Providencia rettgeri = experiment: Minimum inhibitory concentration against Providencia rettgeri. (M1771); summary of the method: as §1
Streptococcus pyogenes = experiment: Minimum inhibitory concentration against Streptococcus pyogenes (C203).; summary of the method: as §1
Staphylococcus aureus [12] = experiment: Minimum inhibitory concentration against Staphylococcus aureus (H-228).; summary of the method: as §1
Staphylococcus aureus [13] = experiment: Minimum inhibitory concentration against Staphylococcus aureus (UC76).; summary of the method: as §1
Streptococcus pneumoniae = experiment: Minimum inhibitory concentration against Streptococcus pneumoniae (SV-1).; summary of the method: as §1
Enterobacter [14] = experiment: Minimum inhibitory concentration against gram-negative enterobacteriaceae.
Summary of the method: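 This value is the geometric mean of microtitration MICs for the Gram-negative Enterobacteriaceae strains in the 11-organism panel. Aqueous stocks were prepared in 0.1 N sodium or potassium hydroxide.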

Mus musculus [15] = experiment: In vivo activity against Escherichia coli (sc); conditions: read-out: PD50; summary of the method: as §2
Enterococcus faecalis = experiment: Minimum inhibitory concentration against Streptococcus faecalis (MGH-2).; summary of the method: as §1
Enterobacter [16] = experiment: Minimum inhibitory concentration as geometric mean calculated for the gram-negative enterobacteriaceae.
Summary of the method: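 MICs were determined by standard microtitration. The value is the geometric mean of the MICs across the Gram-negative Enterobacteriaceae strains in the test panel.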

SMILES: CCNCC1CCN(c2c(F)cc3c(=O)c(C(=O)O)cn(CC)c3c2F)C1 (configuration not stated) [MERAFLOXACIN]
- Log (Escherichia coli [1]): 6.59 1/M MIC
- Log (Escherichia coli [2]): 6.35 1/M MIC
- MIC (Escherichia coli [3]): 0.1 µg/mL (≈ 0.264 µM)
- MIC (Escherichia coli [4]): 0.1 µg/mL (≈ 0.264 µM)
- MIC (Enterobacter cloacae): 0.2 µg/mL (≈ 0.527 µM)
- MIC (Klebsiella pneumoniae): 0.2 µg/mL (≈ 0.527 µM)
- ED50 (Mus musculus [5]): > 200 mg/kg
- ED50 (Mus musculus [6]): 76 mg/kg
- ED50 (Mus musculus [7]): 20 mg/kg
- ED50 (Mus musculus [8]): 4 mg/kg
- ED50 (Mus musculus [9]): 9 mg/kg
- ED50 (Mus musculus [10]): 3 mg/kg
- ED50 (Mus musculus [11]): 12 mg/kg
- MIC (Pseudomonas aeruginosa): 1.6 µg/mL (≈ 4.22 µM)
- MIC (Providencia rettgeri): 0.4 µg/mL (≈ 1.05 µM)
- MIC (Streptococcus pyogenes): 0.1 µg/mL (≈ 0.264 µM)
- MIC (Staphylococcus aureus [12]): 0.1 µg/mL (≈ 0.264 µM)
- MIC (Staphylococcus aureus [13]): 0.05 µg/mL (≈ 0.132 µM)
- MIC (Streptococcus pneumoniae): 0.1 µg/mL (≈ 0.264 µM)
- MIC (Enterobacter [14]): 0.17 µg/mL (≈ 0.448 µM)
- ED50 (Mus musculus [15]): 2 mg/kg
- MIC (Enterococcus faecalis): 0.1 µg/mL (≈ 0.264 µM)

SMILES: CCn1cc(C(=O)O)c(=O)c2cc(F)c(N3CCNCC3)cc21 [NORFLOXACIN]
- MIC (Escherichia coli [3]): 0.1 µg/mL (≈ 0.313 µM)
- MIC (Escherichia coli [4]): 0.025 µg/mL (≈ 0.0783 µM)
- MIC (Enterobacter cloacae): 0.1 µg/mL (≈ 0.313 µM)
- MIC (Klebsiella pneumoniae): 0.05 µg/mL (≈ 0.157 µM)
- ED50 (Mus musculus [5]): 76 mg/kg
- ED50 (Mus musculus [6]): 11 mg/kg
- ED50 (Mus musculus [7]): > 100 mg/kg
- ED50 (Mus musculus [8]): > 100 mg/kg
- ED50 (Mus musculus [9]): > 100 mg/kg
- ED50 (Mus musculus [10]): 45 mg/kg
- ED50 (Mus musculus [11]): 4 mg/kg
- MIC (Pseudomonas aeruginosa): 0.2 µg/mL (≈ 0.626 µM)
- MIC (Providencia rettgeri): 0.05 µg/mL (≈ 0.157 µM)
- MIC (Streptococcus pyogenes): 0.8 µg/mL (≈ 2.51 µM)
- MIC (Staphylococcus aureus [12]): 0.8 µg/mL (≈ 2.51 µM)
- MIC (Staphylococcus aureus [13]): 0.05 µg/mL (≈ 0.157 µM)
- MIC (Streptococcus pneumoniae): 1.6 µg/mL (≈ 5.01 µM)
- MIC (Enterobacter [16]): 0.06 µg/mL (≈ 0.188 µM)
- ED50 (Mus musculus [15]): 0.6 mg/kg
- MIC (Enterococcus faecalis): 1.6 µg/mL (≈ 5.01 µM)
